Screens from PubChem.
Sampled rows, rich in hits. Any-hit rate of the full collection: about 2.3%.
TAAR1 antag: human TAAR1 antagonists, primary screen, Fluo-8 calcium fluorescence, CHO RD-HGA16 cells; Trace amine-associated receptor 1 (Homo sapiens), Q96RJ0; inhibition, % at 3 µM; antagonist; actives 1.5% (n = 360,000);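 active means inhibition above a per-plate cutoff, the mean inhibition of test compounds on that plate plus 3 SD, cut at about 49% in these data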
Target sequence (Q96RJ0 whole entry, looked up): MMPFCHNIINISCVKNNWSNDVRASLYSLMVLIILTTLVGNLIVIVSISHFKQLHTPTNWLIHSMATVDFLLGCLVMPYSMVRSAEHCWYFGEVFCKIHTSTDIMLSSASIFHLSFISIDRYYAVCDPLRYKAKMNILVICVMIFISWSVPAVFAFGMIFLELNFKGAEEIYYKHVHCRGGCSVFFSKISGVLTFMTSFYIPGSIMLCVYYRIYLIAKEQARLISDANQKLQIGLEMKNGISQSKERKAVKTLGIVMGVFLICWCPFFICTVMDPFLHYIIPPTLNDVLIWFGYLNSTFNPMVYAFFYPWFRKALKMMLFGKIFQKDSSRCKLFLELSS
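Assay system: RD-HGA16 CHO cells with stable hTAAR1 and Gα16 / Reagent: EC80 β-phenethylamine stimulus / Doses: 3 µM, single point / Timing: dye loading 75 min at 37 °C, then 30 min room temperature / Measured by: Fluo-8 intracellular calcium dye fluorescence, real-time kinetic reads / Controls: vehicle wells and EC80 agonist wells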
OXTR potentiator: human OXTR potentiators, primary screen, fluorescence, CHO-OTR cells, Fluo-8 calcium | Oxytocin receptor (Homo sapiens), P30559 | Fluo-8 calcium fluorescence, potentiator mode; 0% = oxytocin EC15, 100% = EC100 | activation, % at 3 µM | actives 0.061% (n = 320,000) | AID 2445, 2010;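 active means activation above that plate's cutoff, the mean activation of tested compounds plus 3 SD, cut at about 6.6% in these data, passing the limit was not always enough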
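Measured by – Fluo-8 calcium dye fluorescence · Test system – human OTR in CHO cells · Dosing – one concentration, 3.0 µM compound · Controls – EC15 oxytocin alone as 0%, 75 nM oxytocin as 100% · Evaluation – normalized max/min fluorescence ratio, % activation · Timing – 6 min pre-incubation, 100 s read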
TAAR1 agonist: human TAAR1 agonists, primary screen, Fluo-8 calcium fluorescence, CHO RD-HGA16 cells | vehicle wells 0%, saturating PEA agonist 100% | activation, % at 3 µM | actives 0.99% (n = 360,000) | AID 624467, 2012;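 active means activation above the mean activation of all test compounds in the run plus 3 SD, cut at about 38% in these data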
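System: CHO RD-HGA16 cells carrying human TAAR1 plus Gα16; Incubation: 17-24 h seeding, 75 min 37 °C dye, 30 min RT; Measured by: Fluo-8 fluorescence, 5 s baseline then 140 s kinetic read; Control set: DMSO and PEA EC100; Replication: single well for each compound.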
OXTR agonist: human OXTR agonists, primary screen, fluorescence, CHO-OTR cells, Fluo-8 calcium; Oxytocin receptor (Homo sapiens), P30559; Fluo-8 calcium fluorescence; normalized: DMSO 0%, oxytocin 100%; activation, % at 3 µM; actives 0.32% (n = 320,000);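 active means activation above the mean of all tested compounds plus 3 SD, cutoff set per screening run, cut at about 20% in these data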;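 further: peak over basal fluorescence ratio from a 100 s FLIPR kinetic read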
V1R ag counter: agonists of human V1a receptor, primary screen, counter-screen for OXTR agonist project, fluorescence, CHO-V1R cells; actives 0.25% (n = 320,000); activation, % at 3 µM; Vasopressin V1a receptor (Homo sapiens), P37288; Fluo-8 calcium fluorescence, agonist mode; 0% DMSO, 100% 3 nM vasopressin;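 active means activation above the mean activation of all tested compounds plus 3 SD, per screening run, cut at about 20% in these data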;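 further: signal is peak over basal fluorescence ratio across a 100 second FLIPR read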
Target sequence (P37288 whole entry, looked up): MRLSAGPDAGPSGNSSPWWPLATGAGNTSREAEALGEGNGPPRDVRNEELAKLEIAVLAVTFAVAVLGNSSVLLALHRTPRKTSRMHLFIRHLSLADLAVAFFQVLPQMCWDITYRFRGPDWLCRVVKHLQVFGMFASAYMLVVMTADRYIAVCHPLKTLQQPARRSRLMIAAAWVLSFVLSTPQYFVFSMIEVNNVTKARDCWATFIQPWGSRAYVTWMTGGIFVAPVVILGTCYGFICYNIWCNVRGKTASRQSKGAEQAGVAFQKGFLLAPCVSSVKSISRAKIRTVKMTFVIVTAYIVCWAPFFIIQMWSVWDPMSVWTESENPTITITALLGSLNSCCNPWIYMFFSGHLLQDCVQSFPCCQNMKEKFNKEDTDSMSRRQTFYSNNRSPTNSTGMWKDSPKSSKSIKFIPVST
nonsel antag count: nonselective antagonists in TAAR1 counter-screen cells, counter-screen for hTAAR1 antagonist project, cell-based, fluorescence, calcium. shares compounds with TAAR1 antag. actives 77% (n = 2,400). counterscreen cell line, antagonist mode. inhibition, % at 3 µM; in the data active means inhibition above about 22%;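 further: CHO-Ga16 host cells stimulated with ATP at an EC80 level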
TAAR1 ant conf: human TAAR1 antagonists, retest of hits, confirmation, cell-based, fluorescence; TAAR1-expressing cells, fluorescence antagonist read-out; actives 40% (n = 2,400); shares compounds with TAAR1 antag; inhibition, % at 3 µM; in the data active means inhibition above about 49%;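 further: CHO-Ga16 host cells challenged with agonist PEA near its EC80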
Ga16 ag counter: calcium activation in Ga16-expressing cells, counter-screen for TAAR1 antagonist project, cell-based, fluorescence; shares compounds with TAAR1 antag; agonist counterscreen; activation, % at 3 µM; actives 18% (n = 2,400); AID 651953, 2012; in the data active means activation above about 12%
TAAR1 ag counter: TAAR1 activation by candidate antagonists – cell-based, fluorescence, counter-screen for TAAR1 antagonist project | shares compounds with TAAR1 antag | hTAAR1 cell line, agonist mode | activation, % at 3 µM | actives 2% (n = 2,400); in the data active means activation above about 37%;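 further: CHO cells stably expressing TAAR1 with calcium dye readout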
Of the large screens only hits and unclear results are named; the others gave an inactive call (follow-up assays come after a bar, where shown).

Nc1ccccc1N=c1ssnc1Cl	none (no result: OXTR potentiator, OXTR agonist, V1R ag counter)
O=C(Nc1ccccc1C(=O)Nc1ccccc1C(=O)NCc1ccco1)c1ccco1	TAAR1 antag 68.8 | nonsel antag count 24.7 | TAAR1 ant conf 48.6 | Ga16 ag counter inactive | TAAR1 ag counter inactive
CC(C)COc1cccc(C(=O)N(CC(=O)Nc2ccccc2C(F)(F)F)Cc2ccco2)c1	TAAR1 antag 60.6 | nonsel antag count inactive | TAAR1 ant conf inactive | Ga16 ag counter inactive | TAAR1 ag counter inactive
CCC(C)Sc1cccc(-c2nc3ccc(C)cn3c2NCc2ccccc2)c1 (stereo unspecified)	TAAR1 antag 91 | nonsel antag count 45 | TAAR1 ant conf 76 | Ga16 ag counter inactive | TAAR1 ag counter inactive
O=C(O)COc1ccc(NC(=O)c2ccc3c(c2)C(=O)N(Cc2ccccc2)C3=O)cc1	none
CCOC(=O)CSc1nnc(NC(=O)CCc2ccccc2)s1	none
Cc1cc(C(=O)COC(=O)c2ccc(O)cc2)c(C)n1CCc1ccc(F)cc1	none
Cc1ccc(C)c(N2CCN(C(=O)CCc3nc(-c4ccccc4Br)no3)CC2)c1	TAAR1 antag 67.2 (no result: OXTR potentiator, OXTR agonist, V1R ag counter) | nonsel antag count 32.0 | TAAR1 ant conf inactive | Ga16 ag counter inactive | TAAR1 ag counter inactive
COC(=O)c1ccccc1C(=O)N(Cc1cccnc1)CC1CCCN(C2CCCCC2)C1 (stereo unspecified)	none
CC(C)(C)NC(=O)c1cccc(NC(=O)c2ccc3c(c2)C(=O)N(C(C)(C)C)C3=O)c1	TAAR1 antag 85 | nonsel antag count 38 | TAAR1 ant conf 65 | Ga16 ag counter 13 | TAAR1 ag counter inactive
CCCCCCCCn1c2c(c(=N)c3ccccc31)CCC2	none (no result: OXTR potentiator, OXTR agonist, V1R ag counter)
Cc1ccccc1CC(=O)Nc1ccc2c(c1)c(=O)n(C)n2-c1cccs1	none (no result: OXTR potentiator, OXTR agonist, V1R ag counter)
COc1ccc(-c2cc(C(=O)NCCCN3CCCC3=O)c3ccccc3n2)cc1	TAAR1 antag 50.3 | nonsel antag count inactive | TAAR1 ant conf inactive | Ga16 ag counter inactive | TAAR1 ag counter inactive
O=C(CCCC(=O)NN=Cc1ccccc1Cl)NN=Cc1ccccc1Cl	TAAR1 antag 51 (no result: OXTR potentiator, OXTR agonist, V1R ag counter) | nonsel antag count inactive | TAAR1 ant conf inactive | Ga16 ag counter inactive | TAAR1 ag counter inactive
Cn1c(N)c(C(=O)COC(=O)C2(c3cccc(F)c3)CCCC2)c(=O)n(C)c1=O	TAAR1 antag 63 | nonsel antag count 32 | TAAR1 ant conf 51 | Ga16 ag counter inactive | TAAR1 ag counter inactive
COc1ccc(N2C(=O)N[C@@H](Cc3ccccc3)C2=O)cc1OC	none
CC(C)n1nnnc1C1c2ccccc2C(=O)N1CCOc1ccccc1 (stereo unspecified)	none (no result: OXTR potentiator, OXTR agonist, V1R ag counter)
COc1cc(C)ccc1NC(=O)Cc1csc(NC(=O)Nc2ccccc2OC)n1	TAAR1 antag 66 | nonsel antag count 34 | TAAR1 ant conf 53 | Ga16 ag counter inactive | TAAR1 ag counter inactive
O=C1CC(c2ccc(OCCCCCOc3ccc(C4CC(=O)NC4=O)cc3)cc2)C(=O)N1 (stereo unspecified)	TAAR1 antag 64 | nonsel antag count 40 | TAAR1 ant conf 53 | Ga16 ag counter 14 | TAAR1 ag counter inactive
CCC1CN(C(=O)N2CCC(C(=O)NCc3ccccc3OC)CC2)c2cc(C)ccc2O1 (stereo unspecified)	TAAR1 antag 54 | nonsel antag count 29 | TAAR1 ant conf inactive | Ga16 ag counter inactive | TAAR1 ag counter inactive
NC(=O)c1ccsc1NC(=O)COC(=O)Cc1c[nH]c2ccccc12	TAAR1 antag 66 | nonsel antag count 47 | TAAR1 ant conf 56 | Ga16 ag counter 17 | TAAR1 ag counter inactive
C=CC[C@@H](Cc1ccc(F)cc1)C(=O)OC[C@H]1CCCN1C(=O)[C@@H](CC=C)CC(=O)N[C@H](CO)Cc1ccccc1	TAAR1 antag 81 | nonsel antag count 41 | TAAR1 ant conf inactive | Ga16 ag counter 13 | TAAR1 ag counter inactive
COc1ccc(N(CC(=O)Nc2cccc(C(C)=O)c2)S(=O)(=O)c2ccc(NC(C)=O)cc2)cc1	TAAR1 antag 61.5 (no result: OXTR potentiator, OXTR agonist, V1R ag counter) | nonsel antag count 35.2 | TAAR1 ant conf 54.6 | Ga16 ag counter inactive | TAAR1 ag counter inactive
C=CC[C@H](CC(=O)N(CCO)Cc1ccccc1)C(=O)N[C@H](COC(=O)[C@H](CC=C)CC(=O)OC(C)(C)C)Cc1ccccc1	TAAR1 antag 58 | nonsel antag count 24 | TAAR1 ant conf inactive | Ga16 ag counter inactive | TAAR1 ag counter inactive
Cc1cc(/C=C(\C#N)c2nc3ccccc3[nH]2)c(C)n1C	none
O=c1c2cc(Br)ccc2nc(-c2ccc(Cl)cc2)n1O	none
COC(Cc1ccccc1N1CCCC1=O)OC	none
COc1ccc(NC(=O)CN(c2ccc(OC)cc2)S(=O)(=O)c2ccc(OC)c(OC)c2)cc1	TAAR1 antag 50.8 | nonsel antag count 22.9 | TAAR1 ant conf inactive | Ga16 ag counter inactive | TAAR1 ag counter inactive
Cc1c(C(=O)N2CCCCC2)c(S(=O)(=O)NCCc2ccccc2)c(C)n1C	none
Cc1ccc(N/C=C(\C#N)S(=O)(=O)c2ccccc2)cc1	none
O=C1ON=C(c2ccccc2)/C1=C/c1ccc(-c2ccccc2[N+](=O)[O-])o1	TAAR1 antag 57 | nonsel antag count 66 | TAAR1 ant conf 63 | Ga16 ag counter 19 | TAAR1 ag counter inactive
CCCCN1C(=O)/C(=C/C=C2\N(C)c3ccccc3C2(C)C)SC1=S	none (no result: TAAR1 antag, TAAR1 agonist)
Cc1nonc1C1CCCN1C(=O)c1cc(COc2ccc(F)cc2F)on1 (stereo unspecified)	none
CCc1ccc(NC(=O)C2CCN(S(=O)(=O)c3ccc4c(c3)NC(=O)C(C)S4)CC2)cc1 (stereo unspecified)	none
